According to ChEMBL document CHEMBL2401663, “(Biphenyl-4-yl)methylammonium chlorides: potent anticonvulsants that modulate Na+ currents” (J Med Chem, 2013):
Calls of active or inactive are those of the source. No cut-off for these calls is given here.

Tests used:
[1] = Toxicity in po dosed albino Sprague-Dawley rat assessed as behavioral toxicity after 0.25 to 4 hrs; type: organism-based; settings: in vivo
Outline: (§1)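 Male albino Sprague-Dawley rats dosed ip or orally, scored for behavioral toxicity (neurological impairment). TD50 is in mg/kg, taken at the time of peak effect.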

Rattus norvegicus [2] = assay: Anticonvulsant activity against po dosed albino Sprague-Dawley rat after 0.25 to 4 hrs by maximal electroshock seizure test; type: functional
Outline: (§2)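 Male albino Sprague-Dawley rats dosed ip or orally under the NIH Anticonvulsant Screening Program, tested by maximal electroshock seizure.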

[3] = Toxicity in ip dosed albino Sprague-Dawley rat assessed as behavioral toxicity after 0.25 to 4 hrs; type: organism-based; settings: in vivo; outline: as §1
Rattus norvegicus [4] = assay: Anticonvulsant activity against ip dosed albino Sprague-Dawley rat after 0.25 to 4 hrs by maximal electroshock seizure test; type: functional; outline: as §2
[5] = Toxicity in ip dosed albino CF1 mouse after 0.25 to 4 hrs by rotorod test; type: organism-based; settings: in vivo
Mus musculus [6] = assay: Anticonvulsant activity against ip dosed albino CF1 mouse after 0.25 to 4 hrs by subcutaneous pentylenetetrazol test; type: functional
Mus musculus [7] = assay: Anticonvulsant activity against ip dosed albino CF1 mouse after 1 to 4 hrs by 6 Hz psychomotor seizure test; type: functional
Mus musculus [8] = assay: Anticonvulsant activity against ip dosed albino CF1 mouse after 4 hrs by maximal electroshock seizure test; type: functional
Mus musculus [9] = assay: Toxicity in ip dosed albino CF1 mouse after 0.5 to 2 hrs by rotorod test; type: organism-based; settings: in vivo
Mus musculus [10] = assay: Anticonvulsant activity against ip dosed albino CF1 mouse after 0.5 to 2 hrs by 6 Hz psychomotor seizure test; type: functional
Mus musculus [11] = assay: Anticonvulsant activity against ip dosed albino CF1 mouse after 0.5 hrs by maximal electroshock seizure test; type: functional
Mus musculus [12] = assay: Anticonvulsant activity against ip dosed albino CF1 mouse after 0.5 to 4 hrs by subcutaneous pentylenetetrazol test; type: functional
Mus musculus [13] = assay: Anticonvulsant activity against ip dosed albino CF1 mouse after 1 hr by 6 Hz psychomotor seizure test; type: functional
Mus musculus [14] = assay: Anticonvulsant activity against ip dosed albino CF1 mouse after […] by maximal electroshock seizure test; type: functional
Mus musculus [15] = assay: Anticonvulsant activity against ip dosed albino CF1 mouse after 0.25 to 4 hrs by maximal electroshock seizure test; type: functional
Rattus norvegicus [16] = species: Rattus norvegicus; assay: Inhibition of Na+ channel in rat embryonic cortical neurons assessed as frequency-dependent inactivation at 20 uM by whole cell voltage clamp technique relative to control
Rattus norvegicus [17] = species: Rattus norvegicus; assay: Inhibition of Na+ channel in rat embryonic cortical neurons assessed as fast inactivation at 20 uM by whole cell voltage clamp technique (reference value: -53.9 +/- 1.2 mV)
Outline: (§3)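 Embryonic day 19 rat cortical neurons by whole-cell voltage clamp at room temperature, with protocols mostly as for CAD cells. 20 μM compared with 0.1% DMSO. Activation from 15-ms pulses, −70 to +80 mV; conductance G = I/(Vm − Vrev); Boltzmann fits giving V1/2 and k. Mean ± SEM; ANOVA with post-hoc test.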

Rattus norvegicus [18] = species: Rattus norvegicus; assay: Inhibition of Na+ channel in rat embryonic cortical neurons assessed as steady state activation at 20 uM by whole cell voltage clamp technique relative to control; outline: as §3
Rattus norvegicus [19] = species: Rattus norvegicus; assay: Inhibition of Na+ channel in rat embryonic cortical neurons assessed as slow inactivation at 20 uM by whole cell voltage clamp technique; outline: as §3
CAD [20] = assay: Inhibition of Na+ channel in mouse CAD cells assessed as frequency-dependent inactivation at 10 uM by whole cell voltage clamp technique relative to control; type: cell-based
Outline: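 Frequency (use)-dependent inhibition of Na+ currents in CAD cells by whole-cell voltage clamp at room temperature. Current trend and amplitude at 10 μM compared with control.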

CAD [21] = assay: Inhibition of Na+ channel in mouse CAD cells assessed as fast inactivation by whole cell voltage clamp technique; type: cell-based
Outline: (§4)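 Steady-state fast inactivation in CAD cells by whole-cell voltage clamp at room temperature. Cells held at −80 mV, given 500-ms prepulses from −120 to −10 mV in 10-mV steps, then a 20-ms step to 0 mV. Curves fitted with a single Boltzmann; V1/2 shift compared with 0.1% DMSO by ANOVA and Dunnett's test. Mean ± SEM.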

CAD [22] = assay: Inhibition of Na+ channel in mouse CAD cells assessed as hyperpolarizing shift at 30 uM by whole cell voltage clamp technique (reference value: -71.6 +/- 0.6 mV); type: cell-based; outline: as §4
CAD [23] = assay: Inhibition of Na+ channel in mouse CAD cells assessed as hyperpolarizing shift at 1 uM by whole cell voltage clamp technique (reference value: -71.6 +/- 0.6 mV); type: cell-based; outline: as §4
Rattus norvegicus [24] = species: Rattus norvegicus; assay: Protective index, ratio of TD50 for albino Sprague-Dawley rat to ED50 for albino Sprague-Dawley rat; type: functional
Outline: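 Protective index is TD50/ED50, both from orally dosed male Sprague-Dawley rats. TD50 is for behavioral toxicity and ED50 is for maximal electroshock seizure.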

[25] = Inhibition of Na+ channel in mouse CAD cells assessed as slow inactivation by whole cell voltage clamp technique; type: cell-based
Outline: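 CAD cells (Ham's F12/EMEM, 8% FBS, 37 °C, 5% CO2) by whole-cell voltage clamp at room temperature. Na+ channel slow inactivation measured at −50 mV; IC50 is the concentration at which half of the channels reach a slow-inactivated state.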

Rattus norvegicus [26] = assay: Anticonvulsant activity against po dosed albino Sprague-Dawley rat after 2 hrs by maximal electroshock seizure test; type: functional; outline: as §2
Rattus norvegicus [27] = assay: Toxicity in ip dosed albino Sprague-Dawley rat assessed as behavioral toxicity after 2 hrs; type: organism-based; settings: in vivo; outline: as §1
Rattus norvegicus [28] = assay: Anticonvulsant activity against ip dosed albino Sprague-Dawley rat after 2 hrs by maximal electroshock seizure test; type: functional; outline: as §2
Mus musculus [29] = assay: Toxicity in ip dosed albino CF1 mouse after 6 hrs by rotorod test; type: organism-based; settings: in vivo
Mus musculus [30] = assay: Anticonvulsant activity against ip dosed albino CF1 mouse after 4 hrs by subcutaneous pentylenetetrazol test; type: functional; settings: albino CF1, 4 h
[31] = Toxicity in ip dosed albino Sprague-Dawley rat assessed as behavioral toxicity after 0.25 to 0.5 hrs; type: organism-based; settings: in vivo; outline: as §1
Rattus norvegicus [32] = assay: Anticonvulsant activity against ip dosed albino Sprague-Dawley rat after 0.25 to 0.5 hrs by maximal electroshock seizure test; type: functional; outline: as §2
Mus musculus [33] = assay: Anticonvulsant activity against ip dosed albino CF1 mouse after 0.25 to 2 hrs by subcutaneous pentylenetetrazol test; type: functional
Mus musculus [34] = assay: Anticonvulsant activity against ip dosed albino CF1 mouse after 0.5 to 4 hrs by 6 Hz psychomotor seizure test; type: functional
Mus musculus [35] = assay: Anticonvulsant activity against ip dosed albino CF1 mouse after 0.25 to 1 hr by maximal electroshock seizure test; type: functional
Mus musculus [36] = assay: Anticonvulsant activity against ip dosed albino CF1 mouse after 0.5 to 1 hr by 6 Hz psychomotor seizure test; type: functional
Mus musculus [37] = assay: Anticonvulsant activity against ip dosed albino CF1 mouse after 0.25 to 0.5 hrs by maximal electroshock seizure test; type: functional

SMILES: Cl.NCc1ccc(-c2ccc(F)cc2)cc1
- TD50 [1]: > 30 mg/kg
- ED50 (Rattus norvegicus [2]): > 30 mg/kg
- TD50 [3]: > 30 mg/kg
- ED50 (Rattus norvegicus [4]): > 30 mg/kg
- TD50 [5]: > 50 mg/kg
- ED50 (Mus musculus [6]): > 50 mg/kg
- ED50 (Mus musculus [7]): < 100 mg/kg
- ED50 (Mus musculus [8]): 50 mg/kg

SMILES: COC(=O)c1cccc(-c2ccc(CN)cc2)c1.Cl
- TD50 [1]: > 30 mg/kg
- ED50 (Rattus norvegicus [2]): > 30 mg/kg
- TD50 [3]: > 30 mg/kg
- ED50 (Rattus norvegicus [4]): > 30 mg/kg
- TD50 (Mus musculus [9]): 100 mg/kg
- ED50 (Mus musculus [10]): > 300 mg/kg
- ED50 (Mus musculus [11]): 100 mg/kg

SMILES: COc1cccc(-c2ccc(CN)cc2)c1.Cl
- TD50 [1]: > 30 mg/kg
- ED50 (Rattus norvegicus [2]): > 30 mg/kg
- TD50 [3]: > 30 mg/kg
- ED50 (Rattus norvegicus [4]): > 30 mg/kg
- TD50 [5]: > 100 mg/kg
- ED50 (Mus musculus [12]): > 100 mg/kg
- ED50 (Mus musculus [13]): 100 mg/kg
- ED50 (Mus musculus [14]): < 100 mg/kg

SMILES: Cl.NCc1ccc(-c2ccc(Cl)cc2)cc1
- TD50 [1]: > 30 mg/kg
- ED50 (Rattus norvegicus [2]): > 30 mg/kg
- TD50 [3]: > 30 mg/kg
- ED50 (Rattus norvegicus [4]): > 30 mg/kg
- TD50 [5]: > 50 mg/kg
- ED50 (Mus musculus [6]): > 50 mg/kg
- ED50 (Mus musculus [7]): < 100 mg/kg
- ED50 (Mus musculus [15]): > 50 mg/kg

SMILES: Cl.NCc1ccc(-c2cccc(OC(F)(F)F)c2)cc1
- inhibition (Rattus norvegicus [16]): inactive
- V1/2 (Rattus norvegicus [17]): -69.6 mV
- inhibition (Rattus norvegicus [18]): inactive
- inhibition (Rattus norvegicus [19]): Active
- inhibition (CAD [20]): inactive
- inhibition (CAD [21]): inactive
- V1/2 (CAD [22]): 26.5 mV
- V1/2 (CAD [23]): 11.2 mV
- Ratio TD50/ED50 (Rattus norvegicus [24]): >57
- IC50 [25]: 2700 nM
- TD50 [1]: > 500 mg/kg
- ED50 (Rattus norvegicus [26]): 8.7 mg/kg
- TD50 (Rattus norvegicus [27]): 72 mg/kg
- ED50 (Rattus norvegicus [28]): 16 mg/kg
- TD50 (Mus musculus [29]): 81 mg/kg
- ED50 (Mus musculus [30]): 81 mg/kg
- ED50 (Mus musculus [13]): 43 mg/kg
- ED50 (Mus musculus [11]): 25 mg/kg

SMILES: Cl.NCc1ccc(-c2cccc(Cl)c2)cc1
- TD50 [1]: > 30 mg/kg
- ED50 (Rattus norvegicus [2]): > 30 mg/kg
- TD50 [31]: 65 mg/kg
- ED50 (Rattus norvegicus [32]): 65 mg/kg
- TD50 [5]: > 100 mg/kg
- ED50 (Mus musculus [33]): < 100 mg/kg
- ED50 (Mus musculus [34]): < 100 mg/kg
- ED50 (Mus musculus [35]): < 100 mg/kg

SMILES: Cl.NCc1ccc(-c2ccccc2)cc1
- TD50 [1]: > 30 mg/kg
- ED50 (Rattus norvegicus [2]): > 30 mg/kg
- TD50 [3]: > 30 mg/kg
- ED50 (Rattus norvegicus [4]): > 30 mg/kg
- TD50 [5]: > 100 mg/kg
- ED50 (Mus musculus [12]): > 300 mg/kg
- ED50 (Mus musculus [36]): 100 mg/kg
- ED50 (Mus musculus [37]): 30 mg/kg

SMILES: NCc1ccc(OCc2cccc(F)c2)cc1
- inhibition (CAD [20]): Active
- inhibition (CAD [21]): Active
- IC50 [25]: 2100 nM
